Measured values reported in ChEMBL document CHEMBL1772938, “Optimization of 3-(phenylthio)quinolinium compounds against opportunistic fungal pathogens” (Eur J Med Chem, 2011).

Tests used:
Pichia kudriavzevii [1] = assay: Antimicrobial activity against Candida krusei ATCC 6258 by alamar blue assay; assay type: functional, organism-based
Nakaseomyces glabratus [2] = assay: Antimicrobial activity against Candida glabrata ATCC 90030 by alamar blue assay; assay type: functional, organism-based
[3] = Selectivity index, ratio of TC50 for african green monkey Vero cells to IC50 for Cryptococcus neoformans ATCC 90113; assay type: toxicity, cell-based; settings: read-out: Selectivity Index
Cryptococcus neoformans [4] = assay: Antimicrobial activity against Cryptococcus neoformans ATCC 90113 by alamar blue assay; assay type: functional, organism-based
Nakaseomyces glabratus [5] = assay: Antimicrobial activity against Candida glabrata ATCC 90030 by CLSI method; assay type: functional
In short: (§1)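 Modified CLSI microdilution. DMSO samples were serially diluted in saline and tested in duplicate against inoculum adjusted by the 0.5 McFarland standard. The final test range started at 20 μg/mL. Plates were read before and after incubation. IC50 came from % growth versus concentration; MIC was the lowest concentration without visible growth. Growth, solvent, blank and amphotericin B controls were on each plate.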

Vero = assay: Cytotoxicity against african green monkey Vero cells at 10 ug/ml after 48 hrs by neutral red assay; assay type: cell-based; settings: chlorocebus sabaeus
In short: (§2)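 VERO kidney cells were seeded at 25,000 cells/well and incubated 24 h. Samples were added up to 10 μg/mL and incubated a further 48 h. Viable cells were counted by neutral red uptake. IC50 came from growth-inhibition dose curves. Doxorubicin was the positive control and DMSO the vehicle control.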

Candida albicans [6] = assay: Antimicrobial activity against Candida albicans ATCC 90028 by alamar blue assay; assay type: functional, organism-based
Aspergillus fumigatus [7] = assay: Antimicrobial activity against Aspergillus fumigatus ATCC 90906 by alamar blue assay; assay type: functional, organism-based
In short: (§3)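 Modified CLSI broth microdilution. DMSO stocks were serially diluted in saline and run in duplicate. Inoculum was set by the 0.5 McFarland standard in YM broth for MIC, or in RPMI-1640 + 5% Alamar Blue for IC50. The top final concentration was 20 μg/mL. Fluorescence (544ex/590em) was read before and after incubation. IC50 was taken from % growth versus concentration; MIC was read visually as no blue-to-pink change.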

Candida albicans [8] = assay: Antimicrobial activity against Candida albicans ATCC 90028 by CLSI method; assay type: functional
In short: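 C. albicans inoculum was made to the 0.5 McFarland standard in Sabouraud dextrose broth or RPMI 1640. Samples came from DMSO stocks serially diluted in saline, in duplicate, starting at a final 20 μg/mL. Plates were read at OD 630 nm before and after incubation. IC50 came from the % growth versus concentration plot; MIC was the lowest concentration with no visible growth. Included: growth, solvent and blank controls, plus amphotericin B.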

Aspergillus fumigatus [9] = assay: Antimicrobial activity against Aspergillus fumigatus ATCC 90906 by CLSI method; assay type: functional; in short: as §3
Cryptococcus neoformans [10] = assay: Antimicrobial activity against Cryptococcus neoformans ATCC 90113 by CLSI method; assay type: functional
In short: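 C. neoformans in Sabouraud dextrose broth, inoculum per the 0.5 McFarland standard. Saline serial dilutions of DMSO samples were tested in duplicate, with a final top concentration of 20 μg/mL. OD 630 nm was read before and after incubation. IC50 was derived from % growth versus concentration. MIC was judged visually as the lowest concentration with no detectable growth. Amphotericin B served as the drug control.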

Pichia kudriavzevii [11] = assay: Antimicrobial activity against Candida krusei ATCC 6258 by CLSI method; assay type: functional; in short: as §1
[12] = Cytotoxicity against african green monkey Vero cells after 48 hrs by neutral red assay; assay type: cell-based; settings: chlorocebus sabaeus, read-out: TC50; in short: as §2

Row | Compound | IC50 (Pichia kudriavzevii [1]) | IC50 (Nakaseomyces glabratus [2]) | selectivity ratio [3] | IC50 (Cryptococcus neoformans [4]) | MFC (Nakaseomyces glabratus [5]) | MIC (Nakaseomyces glabratus [5]) | Activity (Vero) | IC50 (Candida albicans [6]) | IC50 (Aspergillus fumigatus [7]) | MFC (Candida albicans [8]) | MIC (Candida albicans [8]) | MFC (Aspergillus fumigatus [9]) | MIC (Aspergillus fumigatus [9]) | MFC (Cryptococcus neoformans [10]) | MIC (Cryptococcus neoformans [10]) | MFC (Pichia kudriavzevii [11]) | MIC (Pichia kudriavzevii [11]) | CC50 at 48 h [12]
1 | FC(F)(F)c1cccc(Sc2cc3ccccc3[n+](CCCCCC3CCCCC3)c2)c1.[I-] | 1.2 µg/mL | 4.6 µg/mL | > 25 | 0.4 µg/mL | 10 µg/mL | 10 µg/mL | Non-toxic | 1.3 µg/mL | 2.2 µg/mL | 5 µg/mL | 2.5 µg/mL | > 20 µg/mL | 2.5 µg/mL | 0.6 µg/mL | 0.6 µg/mL | 2.5 µg/mL | 2.5 µg/mL | 
2 | Cc1ccccc1Sc1cc2ccccc2[n+](CCCCCc2ccccc2)c1.[I-] |  |  |  | 4 µg/mL |  |  | Non-toxic | > 20 µg/mL | > 20 µg/mL | > 20 µg/mL | > 20 µg/mL | > 20 µg/mL | > 20 µg/mL | 20 µg/mL | 5 µg/mL |  |  | 
3 | FC(F)(F)c1cccc(Sc2cc3ccccc3[n+](CCCCCc3ccccc3)c2)c1.[I-] |  |  |  | 2.1 µg/mL |  |  | Non-toxic | 14 µg/mL | 17 µg/mL | > 20 µg/mL | > 20 µg/mL | > 20 µg/mL | > 20 µg/mL | 10 µg/mL | 5 µg/mL |  |  | 
4 | Brc1ccc(Sc2cc3ccccc3[n+](CCCCCc3ccccc3)c2)cc1.[I-] |  |  |  | 2 µg/mL |  |  | Non-toxic | 8.5 µg/mL | 3.5 µg/mL | > 20 µg/mL | 20 µg/mL | > 20 µg/mL | 10 µg/mL | 10 µg/mL | 10 µg/mL |  |  | 
5 | Fc1ccccc1Sc1cc2ccccc2[n+](CCCCCc2ccccc2)c1.[I-] |  |  |  | 9.5 µg/mL |  |  | Non-toxic | > 20 µg/mL | 9 µg/mL | > 20 µg/mL | > 20 µg/mL | > 20 µg/mL | 20 µg/mL | > 20 µg/mL | 20 µg/mL |  |  | 
6 | FC(F)(F)c1ccccc1Sc1cc2ccccc2[n+](CCCCCc2ccccc2)c1.[I-] |  |  |  | 2.2 µg/mL |  |  | Non-toxic | 12 µg/mL | 6.9 µg/mL | > 20 µg/mL | > 20 µg/mL | > 20 µg/mL | > 20 µg/mL | 10 µg/mL | 5 µg/mL |  |  | 
7 | Fc1cccc(Sc2cc3ccccc3[n+](CCCCCc3ccccc3)c2)c1.[I-] |  |  |  | 7 µg/mL |  |  | Non-toxic | > 20 µg/mL | 5 µg/mL | > 20 µg/mL | > 20 µg/mL | > 20 µg/mL | 20 µg/mL | > 20 µg/mL | 10 µg/mL |  |  | 
8 | Oc1cccc(Sc2cc3ccccc3[n+](CCCCCC3CCCCC3)c2)c1.[I-] | 5.1 µg/mL | > 20 µg/mL | > 7.7 | 1.3 µg/mL | > 20 µg/mL | > 20 µg/mL | Non-toxic | 3.5 µg/mL | 10 µg/mL | 20 µg/mL | 10 µg/mL | > 20 µg/mL | 20 µg/mL | 5 µg/mL | 2.5 µg/mL | 20 µg/mL | 10 µg/mL | 
9 | N#Cc1ccc(Sc2cc3ccccc3[n+](CCCCCC3CCCCC3)c2)cc1.[I-] | 2.3 µg/mL | 6.3 µg/mL | > 20 | 0.5 µg/mL | 20 µg/mL | 10 µg/mL | Non-toxic | 6.2 µg/mL | 19 µg/mL | 20 µg/mL | 10 µg/mL | > 20 µg/mL | 20 µg/mL | 5 µg/mL | 1.3 µg/mL | 10 µg/mL | 5 µg/mL | 
10 | N#Cc1cccc(Sc2cc3ccccc3[n+](CCCCCC3CCCCC3)c2)c1.[I-] | 1.4 µg/mL | 13 µg/mL | > 14 | 0.7 µg/mL | 20 µg/mL | 20 µg/mL | Non-toxic | 6.7 µg/mL | 19 µg/mL | 20 µg/mL | 20 µg/mL | > 20 µg/mL | 20 µg/mL | 5 µg/mL | 1.3 µg/mL | 10 µg/mL | 5 µg/mL | 
11 | Oc1ccc(Sc2cc3ccccc3[n+](CCCCCC3CCCCC3)c2)cc1.[I-] | 1.5 µg/mL | > 20 µg/mL | > 14 | 0.7 µg/mL | > 20 µg/mL | > 20 µg/mL | Non-toxic | 3.9 µg/mL | 7.9 µg/mL | 20 µg/mL | 10 µg/mL | > 20 µg/mL | 20 µg/mL | 2.5 µg/mL | 1.3 µg/mL | 5 µg/mL | 5 µg/mL | 
12 | Fc1ccc(Sc2cc3ccccc3[n+](CCCCCc3ccccc3)c2)cc1.[I-] |  |  |  | 15 µg/mL |  |  | Non-toxic | > 20 µg/mL | 9 µg/mL | > 20 µg/mL | > 20 µg/mL | > 20 µg/mL | 20 µg/mL | > 20 µg/mL | 20 µg/mL |  |  | 
13 | FC(F)(F)c1ccc(Sc2cc3ccccc3[n+](CCCCCC3CCCCC3)c2)cc1.[I-] | 1.3 µg/mL | 4.7 µg/mL | > 33 | 0.3 µg/mL | 10 µg/mL | 10 µg/mL | Non-toxic | 0.8 µg/mL | 1.7 µg/mL | 2.5 µg/mL | 2.5 µg/mL | > 20 µg/mL | 2.5 µg/mL | 0.6 µg/mL | 0.6 µg/mL | 5 µg/mL | 2.5 µg/mL | 
14 | Cc1cccc(Sc2cc3ccccc3[n+](CCCCCC3CCCCC3)c2)c1.[I-] | 0.4 µg/mL | 5.5 µg/mL | 19 | 0.2 µg/mL | 10 µg/mL | 10 µg/mL |  | 1.4 µg/mL | 3.5 µg/mL | 5 µg/mL | 2.5 µg/mL | 5 µg/mL | 5 µg/mL | 0.4 µg/mL | 0.3 µg/mL | 1.3 µg/mL | 0.6 µg/mL | 3.7 µg/mL
